Screening data deposited in PubChem BioAssay by The Scripps Research Institute Molecular Screening Center.
GalR3 antagonist – blocks the human galanin receptor 3; AID 651719; HEK293 GalR3-CNG cAMP membrane potential fluorescence; galR3 body fused to GalR1 C-terminus; O60755; inhibition, % at 3 µM; 360,000 tested, 0.44% active;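 active = inhibition above the screen-wide average plus 3 SD, cut at about 13% in these data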;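 also: forskolin and galanin both at EC90 stimulate the cells; cAMP rise reported by CNG channel membrane potential dye signal; 0% = forskolin plus galanin with DMSO and 100% = forskolin alone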
Rin1 Abl inh – human Rin1-Abl interaction inhibition; 360,000 tested, 0.4% active; P00519+Q13671; inhibition, % at 7.35 µM; AID 588664; TR-FRET Rin1/Abl binding, biochemical; in the data active = inhibition above about 5%, passing the limit was not always enough
ASAP1 GAP inh – ASAP1 ArfGAP inhibition. Q9ULH1. ASAP1-stimulated ARF1 GTP hydrolysis, GDP FP detection. inhibition, % at 16.5 µM. 360,000 tested, 0.19% active. AID 624377; in the data active = inhibition above about 25%;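 also: 0% = vehicle with enzyme and substrate and 100% = no enzyme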
Target sequence (Q9ULH1 325-724 limits assumed): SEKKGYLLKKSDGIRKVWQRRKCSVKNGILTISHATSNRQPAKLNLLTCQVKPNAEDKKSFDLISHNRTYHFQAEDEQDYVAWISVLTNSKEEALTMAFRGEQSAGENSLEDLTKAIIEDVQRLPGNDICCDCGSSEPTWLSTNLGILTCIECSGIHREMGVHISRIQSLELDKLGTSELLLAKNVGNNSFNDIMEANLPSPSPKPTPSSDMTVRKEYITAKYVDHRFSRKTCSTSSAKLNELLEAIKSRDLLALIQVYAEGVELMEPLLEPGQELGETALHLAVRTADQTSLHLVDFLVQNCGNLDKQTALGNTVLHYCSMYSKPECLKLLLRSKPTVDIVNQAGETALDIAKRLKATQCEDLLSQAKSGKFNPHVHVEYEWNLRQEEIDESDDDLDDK
ARFGAP1 inh – inhibitors of rat ARFGAP1; Q62848; Arfgap1-stimulated ARF1 GTP hydrolysis, GDP FP detection; inhibition, % at 16.5 µM; 360,000 tested, 0.26% active;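 active = inhibition above a per-plate limit, mean inhibition of low control wells plus 3 SD, cut at about 25% in these data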;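 also: 0% = DMSO wells with enzyme and 100% = wells lacking Arfgap1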
Target sequence (Q62848 1-136 limits assumed): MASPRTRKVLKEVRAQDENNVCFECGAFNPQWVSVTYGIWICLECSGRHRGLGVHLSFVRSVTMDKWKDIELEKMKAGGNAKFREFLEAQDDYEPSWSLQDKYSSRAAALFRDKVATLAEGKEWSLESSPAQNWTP
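Material – truncated rat Arfgap1 GAP domain · Buffer or medium – HEPES-based buffer, pH 7.5 · Reagent – human ARF1(Δ1-17)-GTP substrate · Dosing – 16.5 µM single point, 1.26% DMSO · Schedule – GTP hydrolysis reaction 2 h at 25 °C · Technique – GDP detection by fluorescence polarization · Benchmarks – No-Arfgap1 wells (100%) versus DMSO full-reaction wells (0%) · Repeats – single replicate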
GalR3 antag conf – confirmation of human galanin receptor 3 antagonists | inhibition, % at 3 µM | 1,600 tested, 59% active | HEK293 GalR3 CNG cAMP biosensor, membrane potential fluorescence; galR3 fused to GalR1 carboxy tail; challenged with forskolin and galanin at EC90 | shares compounds with GalR3 antagonist;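 active = inhibition above the primary screen's cutoff, the mean inhibition of all screened compounds plus 3 SD, cut at about 13% in these data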;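 also: 0% = forskolin plus galanin and 100% = forskolin alone with DMSO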
CNG parental – acts as nonspecific agonist in parental HEK-CNG cells; shares compounds with GalR3 antagonist; HEK293-CNG parental cells, cAMP membrane potential fluorescence; normalised: DMSO wells 0%, forskolin wells 100%; activation, % at 3 µM; 1,600 tested, 10% active; AID 652268; in the data active = activation above about 1.3%
Active calls of the source: *; · = not tested or not shown. A selection: hits, their analogues and other compounds. The true share with any hit is near 1.2%.

SMILES | GalR3 antagonist | Rin1 Abl inh | ASAP1 GAP inh | ARFGAP1 inh | GalR3 antag conf | CNG parental
O=C(NCc1ccco1)Nc1c(Cl)cc(Cl)cc1Cl | -7 | · | -14 | -11 | · | ·
CN(C)C(CNC(=O)c1ccc(Cl)c(S(=O)(=O)N2CCCCCC2)c1)c1ccccc1 (stereo not given) | 71* | 3 | -8 | -7 | 88* | 1.3*
C#Cc1ccc(NC(=O)C2(C)CCN2C(=O)Cc2ccc(C(C)(C)C)cc2)cc1 (stereo not given) | 27* | -2 | 3 | 17 | 94* | 0
Oc1c(Br)cc(Br)cc1C=NCc1ccc(F)cc1 | 34* | 1 | -10 | 1 | 5 | 0
COc1ccc(C)cc1NC(=O)c1ccc2c(c1)C(=O)N(Cc1ccncc1)C2=O | -3 | 3 | 6 | -1 | · | ·
CC(C)Oc1cccc(C(=O)C2CCCN(Cc3cnc(N4CCOCC4)s3)C2)c1 (stereo not given) | 40* | 1 | 5 | -1 | 30* | 0
CC(C)NC(=O)NC(=O)COC(=O)Cc1c(F)cccc1Cl | 25* | 1 | 10 | -15 | 14* | 0
COc1cc(/C=N/n2cnnc2)ccc1OCc1ccc(C)cc1 | 59* | 0 | 7 | 18 | 44* | 0
CC1(c2nnc(Cc3ccccc3)o2)CC(c2ccc(Cl)cc2)=NO1 (stereo not given) | -6 | -1 | -2 | -18 | · | ·
COC(=O)C1=C(C)N(Cc2ccccc2C(F)(F)F)C(=NCc2cccc(C(F)(F)F)c2)NC1c1ccc(F)cc1 (stereo not given) | -2 | · | 9 | 8 | · | ·
O=[N+]([O-])c1ccc(CN2[C@H](COCc3ccccc3)C=CS2(=O)=O)cc1 | -1 | · | -8 | 9 | · | ·
O=C(Nc1ccccc1)/C(=C/c1ccc(O)cc1)NC(=O)c1ccco1 | 15* | -1 | 4 | -4 | -1 | 0
Cc1nc2ccccc2cc1OCc1ccc(Cl)cc1 | 94* | -4 | -7 | -2 | 94* | 1
Fc1ccc(NC(=S)N2CCCN(c3ccc(C(F)(F)F)cn3)CC2)c(F)c1 | 110* | 2 | 2 | -3 | 107* | -1
O=C(Nc1ccc(Oc2ccccc2)cc1)c1csc([C@H]2C[C@H](O)[C@@H](CO)O2)n1 | 84* | -4 | 10 | -3 | 109* | -1
O/N=C/c1cc(Br)ccc1OCc1ccc(F)cc1 | -6 | 0 | -1 | 1 | · | ·
CCCSc1cc(NCCOC(=O)CCC)c([N+](=O)[O-])c2nonc12 | 3 | -5 | -5 | 6 | · | ·
COc1ccc(OC)c(C2(O)CSC(=Nc3cccnc3)N2Cc2ccco2)c1 (stereo not given) | -8 | 2 | 0 | 2 | · | ·
O=C(COC(=O)c1cccnc1)Nc1ccc2c(c1)OCO2 | 14* | 3 | -2 | -11 | -1 | 0
C[C@@H]1CCCCO[C@@H](CN(C)C(=O)Nc2ccc(C(F)(F)F)cc2)[C@@H](C)CN([C@H](C)CO)C(=O)c2cc(NS(=O)(=O)c3ccc(Cl)cc3)ccc2O1 | -3 | · | 5 | 6 | · | ·
CC(C)OCCCNC(=O)C1CCC(CNS(=O)(=O)c2ccccc2)CC1 (stereo not given) | 26* | -1 | -21 | 3 | 4 | 0
CC(NC(=O)c1c(N)[nH]c(C(=O)c2ccc(Cl)cc2)c1-c1ccc(Br)cc1)c1cccc2ccccc12 (stereo not given) | -7 | · | -7 | -2 | · | ·
CCCCN1CC(N2CCCC2)CS1(=O)=O (stereo not given) | -4 | · | 2 | -7 | · | ·
CCCc1nc2c(C)cc(Br)cn2c1Cc1ccccc1OC | -4 | · | 0 | 2 | · | ·
COc1cc(C(=O)O[C@H]2CC(C)=CC[C@@]3(C)CC[C@@](O)(C(C)C)[C@H]23)ccc1O | 26* | -1 | 14 | 3 | 21* | 0
SMILES | GalR3 antagonist | Rin1 Abl inh | ASAP1 GAP inh | ARFGAP1 inh | GalR3 antag conf | CNG parental
C[C@H](O)[C@@H]1C(=O)N2CCc3c([nH]c4cccc(-c5ccccc5)c34)[C@@H]2C[C@@H]1N(C)C(=O)Nc1ccccc1 | -7 | · | 2 | 2 | · | ·
C=CCNC(=O)c1ccc2nc(Cc3ccc(OC)cc3)oc2c1 | -11 | 2 | -2 | 0 | · | ·
Cc1cccc(Oc2ccccc2NC(=O)CSCC(=O)Nc2cc(C)on2)c1 | -3 | -2 | 10 | 4 | · | ·
COc1ccc(-c2cnc3c(NC=O)cc(-c4ccc(F)cc4)cn23)cc1OC | 15* | 0 | 14 | 4 | 21* | 1
CN(C)S(=O)(=O)Oc1cccc(C(=O)Nc2ccc(Cl)cc2)c1 | 28* | 1 | 1 | 9 | 51* | -1
COc1cccc(CNC(=O)[C@H]2CCCN2C(=O)[C@H]2CCCN2C(=O)c2cccs2)c1 | 1 | · | -2 | 6 | · | ·
Nc1ncnc(N)c1NC(=O)c1ccccc1 | -7 | · | 1 | -5 | · | ·
CCOc1cc(C2NC(=O)NC(C)=C2C(=O)OCc2ccccc2)ccc1O (stereo not given) | 13* | 1 | 1 | 6 | 15* | 0
CC(=O)Nc1ccc(NC(=O)c2csc([C@@H]3C[C@H](O)[C@@H](CO)O3)n2)cc1 | -6 | 0 | 0 | 2 | · | ·
O=C1/C(=C/c2cccc([N+](=O)[O-])c2)CCc2ccccc21 | 16* | 1 | 8 | -2 | 8 | 0
CCOC(=O)N[C@H](C(=O)N1CCC[C@H]1C(=O)NCCc1ccccc1Cl)C1CCCCC1 | -6 | · | -19 | 1 | · | ·
Cc1ccc(S(=O)(=O)NC(CCCNC(=O)OCc2ccccc2)C(=O)O)cc1 (stereo not given) | -4 | · | 5 | 8 | · | ·
CC(C)[C@H](NC(=O)c1ccco1)C(=O)N1CCC[C@H]1C(=O)NCc1ccccc1 | -2 | · | 2 | 12 | · | ·
Cc1ccc(OC2CCN(C(=O)[C@@H](Cc3ccccc3)NC(=O)[C@H]3O[C@@H](n4ccc(=O)[nH]c4=O)[C@H](O)[C@@H]3O)CC2)cc1 | -2 | · | -6 | 1 | · | ·
O=c1c(Cl)c(NCCCO)cnn1-c1nc2ccccc2[nH]1 | 15* | -3 | 10 | 5 | 4 | 0
COc1cccc(C2Nc3c(F)cc(Br)cc3C3C=CCC32)c1OC (stereo not given) | -11 | 0 | 7 | 0 | · | ·
CC(=O)OC[C@]12CC[C@H]3[C@@](C)(CC[C@H]4C(C)(C)CCC[C@]34C)[C@@H]1CC(C1=CC(=O)OC1O)O2 (stereo not given in full) | 30* | 3 | -17 | -29 | 44* | 1.8*
CC(CC(=O)Nc1ccc(Cl)c(S(=O)(=O)N2CCOCC2)c1)c1ccccc1 (stereo not given) | 96* | -2 | 3 | -3 | 120* | -1
O=C(N/N=C/c1cc(Br)ccc1O)C(=O)Nc1ccccc1OC(F)(F)C(F)F | 15* | -3 | -6 | -4 | 57* | -2
COc1ccc(N(C(=O)c2ccco2)C(C(=O)NC2CCCC2)c2ccc(C)cc2)c(OC)c1 (stereo not given) | -7 | -3 | 0 | 6 | · | ·
COc1ccc(-c2cc(NC=O)c3ncc(-c4ccc(OC)c(OC)c4)n3c2)c(OC)c1 | 44* | -4 | 1 | 11 | 25* | 1
